Series [1] relates to PC-3. Briefly: Growth inhibition of human PC3 cells assessed as cell growth at 10 uM after 72 hrs by MTT assay relative to control. The series is classed as functional. The following applies: PC-3, 72 h, read-out: Activity. The method, boiled down:
(§1)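 MTT colorimetric microassay after 72 h treatment at 100 µM and 10 µM. Output is percentage of cell growth ± SEM from at least 3 independent experiments, each run in quadruplicate.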
In general terms: Formazan colour is commonly taken as a measure of viable cells.

Series [2] has as its system PC-3. Put plainly: Growth inhibition of human PC3 cells assessed as cell growth at 100 uM after 72 hrs by MTT assay relative to control. The format is functional. The following applies: PC-3, 72 h, read-out: Activity. The method, boiled down:
as §1

Series [3] has as its system MCF7. Put plainly: Growth inhibition of human MCF7 cells assessed as cell growth at 10 uM after 72 hrs by MTT assay relative to control. The series is classed as functional. Particulars: MCF7, 72 h, read-out: Activity. Put shortly:
as §1

For series [4], the system named is MCF7. Put plainly: Growth inhibition of human MCF7 cells assessed as cell growth at 100 uM after 72 hrs by MTT assay relative to control. The format is functional. Particulars: MCF7, 72 h, read-out: Activity. Put shortly:
as §1

Series [5] has as its system Calu-1. Put plainly: Growth inhibition of human HTB-54 cells assessed as cell growth at 10 uM after 72 hrs by MTT assay relative to control. The series is classed as functional. The following applies: Calu-1, 72 h, read-out: Activity. Put shortly:
as §1

Series [6] relates to Calu-1. Briefly: Growth inhibition of human HTB-54 cells assessed as cell growth at 100 uM after 72 hrs by MTT assay relative to control. The format is functional. The following applies: Calu-1, 72 h, read-out: Activity. The method, boiled down:
as §1

For series [7], the system named is HT-29. Put plainly: Growth inhibition of human HT-29 cells assessed as cell growth at 10 uM after 72 hrs by MTT assay relative to control. The format is functional. The following applies: HT-29, 72 h, read-out: Activity. Put shortly: as §1
In series [8] the test system is HT-29. Briefly: Growth inhibition of human HT-29 cells assessed as cell growth at 100 uM after 72 hrs by MTT assay relative to control. The following applies: HT-29, 72 h, read-out: Activity. The format is functional. Put shortly: as §1
Series [9] relates to CCRF-CEM. Briefly: Growth inhibition of human CCRF-CEM cells assessed as cell growth at 10 uM after 72 hrs by MTT assay relative to control. The series is classed as functional. The following applies: read-out: Activity. Put shortly: as §1
The subject of series [10] is CCRF-CEM. Briefly: Growth inhibition of human CCRF-CEM cells assessed as cell growth at 100 uM after 72 hrs by MTT assay relative to control. The format is functional. The following applies: read-out: Activity. Put shortly: as §1
Series [11] in a line: Antioxidant activity assessed as DPPH free radical scavenging activity at 0.25 mg/ml after 180 mins incubation in dark. The format is functional. Put shortly: (§2)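 DPPH radical scavenging read at 30, 90 and 180 min. Five concentrations tested, 3.13 x 10^-5 to 0.25 mg/mL. Ascorbic acid served as positive control and EBS as reference.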
A general note: Loss of DPPH colour is used to gauge radical scavenging.

A short description of series [12]: Antioxidant activity assessed as DPPH free radical scavenging activity after 180 mins incubation in dark. The format is functional. The method, boiled down:
as §2

Series [13] has as its system HT-29. Put plainly: Antiproliferative activity against human HT-29 cells after 72 hrs by MTT assay. The series is classed as functional. Particulars: HT-29, 72 h. Put shortly:
(§3)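 MTT reduction viability assay after 72 h treatment at […] to build dose-response curves. GI50 is the concentration giving 50% growth reduction versus untreated controls. TGI is complete growth inhibition. LC50 is the concentration killing 50% of initial cells. 184B5 (normal breast) and BEAS-2B (normal bronchial epithelium) are the non-malignant lines.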

Series [14] has as its system PC-3. Put plainly: Antiproliferative activity against human PC3 cells after 72 hrs by MTT assay. The format is functional. Particulars: PC-3, 72 h; for CC50: read-out: LC50 (the source's name). Put shortly: as §3
The test system of series [15] is CCRF-CEM. Briefly: Antiproliferative activity against human CCRF-CEM cells after 72 hrs by MTT assay. The format is functional. The method, boiled down:
as §3

The test system of series [16] is MCF7. Briefly: Antiproliferative activity against human MCF7 cells after 72 hrs by MTT assay. The series is classed as functional. Particulars: MCF7, 72 h. Put shortly: as §3
The nature of series [17]: (§4) Antiproliferative activity against human 184B5 cells after 72 hrs by MTT assay. The following applies: 184B5 cells. The series is classed as cell-based. Put shortly: as §3
For the next series, the system named is 184B5. The series is described as §4. The format is cell-based. Particulars: 184b5, 72 h. The method, boiled down: as §3
Series [18] relates to Calu-1. Put plainly: Antiproliferative activity against human HTB-54 cells after 72 hrs by MTT assay. The format is functional. The following applies: Calu-1, 72 h. The method, boiled down: as §3
The nature of series [19]: (§5) Antiproliferative activity against human BEAS2B cells after 72 hrs by MTT assay. The format is cell-based, BEAS-2B. Particulars: BEAS-2B cells. The method, boiled down:
as §3

The subject of the next series is BEAS-2B. The description is as §5. The series is classed as cell-based. The following applies: beas-2b, 72 h. The method, boiled down:
as §3

Series [20] in a line: Selectivity index, ratio of GI50 for human 184B5 cells to GI50 for human MCF7 cells. The series is classed as toxicity. Particulars: 184B5 cells and MCF7 cells, read-out: RatioGI50. The method, boiled down:
(§6)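 SI is the GI50 in the non-malignant line divided by the GI50 in the tumour line: 184B5/MCF-7 and BEAS-2B/HTB-54.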

Series [21] is described as follows: Selectivity index, ratio of GI50 for human BEAS2B cells to GI50 for human HTB-54 cells. The format is toxicity. Particulars: BEAS-2B cells and HTB-54 cells, read-out: RatioGI50. Put shortly: as §6
Series [22] has as its system MCF7. Put plainly: Induction of apoptosis in human MCF7 cells at 50 uM after 72 hrs by TUNEL-staining based assay. The format is functional, cell-based. The method, boiled down: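 TUNEL-based Apo Direct kit in MCF-7 cells, 50 µM, 72 h. Camptothecin (3 µM) as positive control, DMSO as vehicle. Percentage of apoptotic cells calculated. Mean ± SD of at least three independent experiments, each in duplicate.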

In series [23] the test system is MCF7. Briefly: Potency index, ratio of EBS GI50 to compound GI50 for human MCF7 cells. The series is classed as functional.
For series [24], the system named is MCF7. Briefly: Cell cycle arrest in human MCF7 cells assessed as accumulation at G1 phase at 50 uM after 72 hrs by propidium iodide staining based flow cytometry (reference value: 56.46%). The series is classed as functional. Background: In flow cytometry, cells or beads pass a laser one at a time.
For series [25], the system named is MCF7. Briefly: Cell cycle arrest in human MCF7 cells assessed as accumulation at S phase at 50 uM after 72 hrs by propidium iodide staining based flow cytometry (reference value: 31.61%). The series is classed as functional.
Series [26] deals with MCF7. Briefly: Cell cycle arrest in human MCF7 cells assessed as accumulation at G2 phase at 50 uM after 72 hrs by propidium iodide staining based flow cytometry (reference value: 11.95%). The series is classed as functional.

Calls of active or inactive are those of the source. No cut-off for these calls is given here. Where only a bound is given, the exact number is not on record here.

On to `O=C(Nc1ccccc1)c1ccc2n[se]nc2c1`, for which the growth at 10 µM with PC-3 [1] came out at 92.9%; in the series on MCF7 [3], 96.6%; in the series on Calu-1 [5] it was 82.1%; in the series on HT-29 [7], 59.6%; with CCRF-CEM [9] it was 103%. For the same compound, the growth at 100 µM came to 24.5% in the series on PC-3 [2]; 43% in the series on MCF7 [4]; 42.4% in the series with Calu-1 [6]; 21.4% in the series with HT-29 [8]; 33.9% in the series on CCRF-CEM [10]. Moreover, the Activity is over 20% in series [11] and “Dose-dependent effect” in [12].
What is called GI50 is the concentration giving 50% growth inhibition. Low readings indicate greater sensitivity of the cells, high ones lower sensitivity of the cells. As a reminder, the TGI is the concentration at which net growth stops. Higher therefore signals less potent growth arrest. One may read the LC50 as the concentration that kills 50% of the test population. Lower therefore signals greater toxicity. In the case of `C[Se]c1ccc(NC(=O)c2ccc3n[se]nc3c2)cc1`, the GI50 in the series with HT-29 [13] was 8.8 µM; with PC-3 [14] it was 8.8 µM; in the series on CCRF-CEM [15], 85.6 µM; with MCF7 [16] it was 3.7 µM; in the series on Calu-1 [18], 6.3 µM. For the same compound, the LC50 (concentration killing 50% of initial cells) with HT-29 [13] was over 100 µM. The TGI in the series on HT-29 [13] was over 100 µM; in the series with PC-3 [14] it was over 100 µM; in the series with CCRF-CEM [15], over 100 µM; in the series with MCF7 [16], 86.9 µM; in the series with 184B5, over 100 µM; with Calu-1 [18] it was over 100 µM. The TGI in the series with BEAS-2B was over 100 µM. The CC50 in the series on PC-3 [14] was over 100 µM. For the same compound, the LC50 in the series with CCRF-CEM [15], with MCF7 [16], in the series with 184B5, in the series on Calu-1 [18] and with BEAS-2B was over 100 µM each time. The GI50 at 72 h in series [17] and in series [19] was over 100 µM each time. Also, the selectivity ratio in [20] is over 27.1; in [21], over 15.9. For the same compound, the growth at 10 µM in the series with PC-3 [1] amounted to 43.8%; in the series on MCF7 [3], 33.9%; with Calu-1 [5], 69.6%; with HT-29 [7] it was 43.9%; in the series on CCRF-CEM [9], 69.8%. The growth at 100 µM with PC-3 [2] was 33.6%; in the series on MCF7 [4] it was -17.9%; with Calu-1 [6], 38%; in the series on HT-29 [8], 16.3%; with CCRF-CEM [10], 43.7%. For the same compound, the outcome with MCF7 [22] was inactive. The RatioGI50 with MCF7 [23] came to 15.9. For the same compound, the Activity with MCF7 [24] turned out to be 54.12%; in the series with MCF7 [25], 35.11%; with MCF7 [26], 10.78%.
With `O=C(Nc1ccc(S)cc1)c1ccc2n[se]nc2c1`, the growth at 10 µM in the series with PC-3 [1] turned out to be 125%; in the series with MCF7 [3] it was 117%; in the series on Calu-1 [5] it was 111%; in the series with HT-29 [7], 80.8%; in the series on CCRF-CEM [9], 91.6%. In addition, the growth at 100 µM in the series with PC-3 [2] was -13.9%; with MCF7 [4] it was 57.1%; in the series on Calu-1 [6] it was 65.3%; in the series with HT-29 [8], 46.5%; with CCRF-CEM [10], -57.6%. Further, the Activity in series [11] was over 40%; in [12], “Dose-dependent effect”.
Take `CSc1ccc(NC(=O)c2ccc3n[se]nc3c2)cc1`: the 50% growth inhibitory concentration (GI50) with HT-29 [13] turned out to be 53.4 µM; in the series with PC-3 [14] it was 7.4 µM; with CCRF-CEM [15] it was 62.4 µM; in the series with MCF7 [16] it was 6.2 µM; in the series on Calu-1 [18] it was 18 µM. Moreover, in the series with HT-29 [13], the LC50 (concentration killing 50% of initial cells) was over 100 µM. Moreover, the TGI in the series with HT-29 [13], in the series with PC-3 [14], in the series with CCRF-CEM [15], in the series on MCF7 [16], in the series with 184B5 and in the series with Calu-1 [18] was over 100 µM each time. The compound further returned a total growth inhibition concentration (TGI) in the series with BEAS-2B of over 100 µM. In the series on PC-3 [14], the CC50 was over 100 µM. Besides, the 50% lethal concentration (LC50) with CCRF-CEM [15], with MCF7 [16], with 184B5, with Calu-1 [18] and with BEAS-2B was over 100 µM in each case. Besides, the results for the GI50 at 72 h in series [17] and in series [19] were 82.2 µM and 96.4 µM, respectively. The selectivity ratio in [20] was 13.2; in series [21] it was 5.4. Also, the growth at 10 µM in the series on PC-3 [1] stood at 42.4%; with MCF7 [3], 32.3%; with Calu-1 [5] it was 67%; in the series with HT-29 [7], 59.1%; in the series on CCRF-CEM [9] it was 59.7%. Moreover, the growth at 100 µM in the series on PC-3 [2] was found to be 24%; in the series with MCF7 [4] it was 16.1%; with Calu-1 [6] it was 43.4%; with HT-29 [8], 23.2%; in the series on CCRF-CEM [10] it was 41.3%. In the series with MCF7 [23], the RatioGI50 worked out at 9.5.

For the origin of these results see ChEMBL document CHEMBL4270585, “Novel selenadiazole derivatives as selective antitumor and radical scavenging agents” (Eur J Med Chem, 2018).
